Results from PubChem BioAssay AID623983 (Vanderbilt High Throughput Screening Facility, 2012).
The source made the active and inactive calls. How the calls were made is not given here.

Biological target: G protein-activated inward rectifier potassium channel 2 (Homo sapiens) + G protein-activated inward rectifier potassium channel 3 (Homo sapiens) (UniProt P48051+Q92806)
Assay: GIRK2/3 channel activators, Tl+ flux, dose response, cell-based, HEK-293 hGIRK2/3, thallium flux, FluoZin-2, concentration-response (AID 623983)
Summary of the method: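 Repeats: Triplicate wells | System: HEK-293 cells stably expressing human GIRK2/3 channels | Detection: FluoZin-2 fluorescence thallium flux, sampled at 1 Hz | Timing: FluoZin-2 AM loading ~60 min room temperature, compound 4 min pre-thallium | Also added: Tl+ stimulus plus EC20 glutamate | Evaluation: Post-thallium fluorescence slope as % of MPD response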

Chain of G protein-activated inward rectifier potassium channel 2 (Homo sapiens) + G protein-activated inward rectifier potassium channel 3 (Homo sapiens) (P48051 whole entry, looked up): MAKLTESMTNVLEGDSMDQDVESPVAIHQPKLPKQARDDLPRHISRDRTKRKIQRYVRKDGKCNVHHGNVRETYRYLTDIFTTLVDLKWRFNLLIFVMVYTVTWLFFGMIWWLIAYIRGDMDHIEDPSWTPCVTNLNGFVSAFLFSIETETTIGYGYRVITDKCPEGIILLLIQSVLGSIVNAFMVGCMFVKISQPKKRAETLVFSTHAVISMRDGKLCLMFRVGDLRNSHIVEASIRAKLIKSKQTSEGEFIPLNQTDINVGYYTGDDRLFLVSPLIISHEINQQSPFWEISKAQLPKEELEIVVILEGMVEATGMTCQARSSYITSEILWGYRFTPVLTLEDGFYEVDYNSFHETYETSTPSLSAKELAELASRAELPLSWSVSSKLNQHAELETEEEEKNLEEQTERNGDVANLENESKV
Chain of G protein-activated inward rectifier potassium channel 2 (Homo sapiens) + G protein-activated inward rectifier potassium channel 3 (Homo sapiens) (Q92806 whole entry, looked up): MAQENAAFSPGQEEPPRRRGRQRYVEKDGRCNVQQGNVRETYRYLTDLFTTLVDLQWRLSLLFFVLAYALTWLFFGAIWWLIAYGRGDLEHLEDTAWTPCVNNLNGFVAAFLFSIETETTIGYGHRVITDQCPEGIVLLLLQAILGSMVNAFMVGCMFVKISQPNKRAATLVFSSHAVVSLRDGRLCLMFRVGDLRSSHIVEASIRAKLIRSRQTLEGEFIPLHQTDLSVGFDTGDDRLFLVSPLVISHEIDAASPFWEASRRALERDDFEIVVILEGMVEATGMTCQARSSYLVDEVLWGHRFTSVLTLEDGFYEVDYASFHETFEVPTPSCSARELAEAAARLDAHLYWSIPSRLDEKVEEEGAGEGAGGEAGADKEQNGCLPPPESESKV

Compound: Cc1cc(NC(=O)Nc2ccc(F)c(F)c2)n(-c2ccccc2)n1
- outcome: inactive
